Several values for one entry are separate records, joined by “and”; a condition that tells them apart may be missing. Identical values can stand only once.
Experiments:
[1] = target: Neuronal acetylcholine receptor; alpha3/beta2 (Rattus norvegicus, UniProt P04757+P12390); experiment: Inhibition of rat Nicotinic acetylcholine receptor alpha3-beta2 expressed in Xenopus Oocytes; type: cell-based
Method in brief: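 Rat nAChR subunit cRNAs (50 nL, 5–50 ng/µL) injected into Xenopus oocytes, kept at 19 °C in ND96 pH 7.4 with gentamycin; two-electrode voltage clamp at −70 mV, 2–10 days post-injection. Peptide added to static bath, 3–10 min before agonist; sub-1 nM also perfused 10–15 min. IC50 from fitted concentration–response curves with Hill slope.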

[2] = Inhibition ratio of rat alpha 3 beta 2 nicotinic acetylcholine receptor (nAChR) to that of at alpha 7 nicotinic acetylcholine receptor (nAChR)
[3] = target: Neuronal acetylcholine receptor subunit alpha-7 (Rattus norvegicus, UniProt Q05941); experiment: Compound was evaluated for inhibition of rat Nicotinic acetylcholine receptor alpha-7 (nAChR) in Xenopus Oocytes; type: cell-based
Chain of Neuronal acetylcholine receptor subunit alpha-7 (Q05941 whole entry): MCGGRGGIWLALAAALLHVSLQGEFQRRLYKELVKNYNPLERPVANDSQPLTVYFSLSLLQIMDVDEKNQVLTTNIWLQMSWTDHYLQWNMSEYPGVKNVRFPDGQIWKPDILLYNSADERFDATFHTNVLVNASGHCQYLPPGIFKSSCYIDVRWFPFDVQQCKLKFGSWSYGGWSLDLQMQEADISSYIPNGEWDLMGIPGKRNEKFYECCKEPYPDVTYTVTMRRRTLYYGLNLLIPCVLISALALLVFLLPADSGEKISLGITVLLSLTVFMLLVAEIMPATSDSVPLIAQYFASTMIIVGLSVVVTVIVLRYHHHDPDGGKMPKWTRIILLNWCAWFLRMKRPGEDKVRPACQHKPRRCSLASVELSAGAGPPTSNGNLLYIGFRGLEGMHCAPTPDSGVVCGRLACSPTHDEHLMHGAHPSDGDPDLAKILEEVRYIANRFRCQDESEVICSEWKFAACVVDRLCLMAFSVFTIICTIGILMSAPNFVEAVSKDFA
Method in brief: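 Rat α7 nAChR cRNA (5–50 ng/µL, 50 nL) injected into Xenopus oocytes kept at 19 °C in ND96 (pH 7.4) plus gentamycin; two-electrode voltage clamp 2–10 days later at −70 mV. Peptide applied once three agonist responses differed <10%, added to static bath and incubated 3–10 min before agonist. IC50 and nH from concentration–response curve fit; 95% confidence intervals.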

Chain of Neuronal acetylcholine receptor; alpha3/beta2 (P04757 whole entry, the tested form may be a part): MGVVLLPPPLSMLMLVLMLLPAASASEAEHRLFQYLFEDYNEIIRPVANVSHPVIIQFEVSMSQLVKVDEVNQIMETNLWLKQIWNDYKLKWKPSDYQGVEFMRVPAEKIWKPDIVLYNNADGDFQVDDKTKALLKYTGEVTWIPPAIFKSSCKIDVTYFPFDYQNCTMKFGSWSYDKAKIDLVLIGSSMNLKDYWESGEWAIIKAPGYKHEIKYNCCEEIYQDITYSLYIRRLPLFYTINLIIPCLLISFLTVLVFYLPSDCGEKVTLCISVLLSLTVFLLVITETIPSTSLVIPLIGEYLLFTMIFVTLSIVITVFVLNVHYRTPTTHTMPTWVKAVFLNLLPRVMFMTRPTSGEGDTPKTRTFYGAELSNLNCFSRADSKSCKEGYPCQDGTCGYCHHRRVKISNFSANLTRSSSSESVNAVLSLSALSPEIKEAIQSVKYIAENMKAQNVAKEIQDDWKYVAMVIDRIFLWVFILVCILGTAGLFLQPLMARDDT
Chain of Neuronal acetylcholine receptor; alpha3/beta2 (P12390 whole entry, the tested form may be a part): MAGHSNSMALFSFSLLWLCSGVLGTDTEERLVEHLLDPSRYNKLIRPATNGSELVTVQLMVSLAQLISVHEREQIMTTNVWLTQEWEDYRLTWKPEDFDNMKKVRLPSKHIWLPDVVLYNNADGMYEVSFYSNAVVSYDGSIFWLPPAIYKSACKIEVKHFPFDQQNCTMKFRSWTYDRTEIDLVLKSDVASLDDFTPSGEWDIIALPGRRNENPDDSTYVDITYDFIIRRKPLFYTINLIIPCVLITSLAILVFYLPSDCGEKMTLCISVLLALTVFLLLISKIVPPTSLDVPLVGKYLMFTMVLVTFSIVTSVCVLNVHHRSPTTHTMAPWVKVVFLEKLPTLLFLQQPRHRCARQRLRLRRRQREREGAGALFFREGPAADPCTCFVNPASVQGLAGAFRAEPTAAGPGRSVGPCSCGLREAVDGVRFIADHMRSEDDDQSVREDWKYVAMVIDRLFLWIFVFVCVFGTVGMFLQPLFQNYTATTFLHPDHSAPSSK

For `C[C@H](NC(=O)[C@H](C)NC(=O)[C@H](CS)NC(=O)[C@H](C)NC(=O)[C@H]1CCCN1C(=O)[C@H](Cc1cnc[nH]1)NC(=O)[C@H](CO)NC(=O)[C@H](CS)NC(=O)[C@H](CS)NC(=O)CNC(=O)CN)C(=O)N[C@@H](CC(N)=O)C(=O)N[C@@H](CC(N)=O)C(=O)N[C@@H](CCC(N)=O)C(=O)N[C@@H](CC(=O)O)C(=O)N[C@@H](Cc1ccc(O)cc1)C(=O)N[C@@H](CS)C(=O)O`, which IC50 [1] is on record?
Its IC50 is 0.54 nM.

For `C[C@H](NC(=O)[C@H](CS)NC(=O)[C@H](C)NC(=O)[C@H]1CCCN1C(=O)[C@H](CC1=CNCN1)NC(=O)[C@H](CO)NC(=O)[C@H](CS)NC(=O)[C@H](CS)NC(=O)CN)C(=O)N[C@@H](CC(N)=O)C(=O)N[C@@H](CC(N)=O)C(=O)N[C@@H](CCC(N)=O)C(=O)N[C@@H](CC(=O)O)C(=O)N[C@@H](Cc1ccc(O)cc1)C(=O)N[C@@H](CS)C(N)=O`, which IC50 [1] is on record?
Its IC50 is 0.17 nM.

Which IC50 [1] does the source give for `C[C@H](NC(=O)[C@H](C)NC(=O)[C@H](CS)NC(=O)[C@H](C)NC(=O)[C@H]1CCCN1C(=O)[C@H](Cc1c[nH]cn1)NC(=O)[C@H](CO)NC(=O)[C@H](CS)NC(=O)[C@H](CS)NC(=O)CNC(=O)CNC(=O)CN)C(=O)N[C@@H](CC(N)=O)C(=O)N[C@@H](CC(N)=O)C(=O)N[C@@H](CCC(N)=O)C(=O)N[C@@H](CC(=O)O)C(=O)N[C@@H](Cc1ccc(O)cc1)C(=O)N[C@@H](CS)C(N)=O` here?
Its IC50 is 0.2 nM.

For `C[C@H](NC(=O)[C@H](C)NC(=O)[C@H](CS)NC(=O)[C@H](C)NC(=O)[C@H]1CCCN1C(=O)[C@H](Cc1cnc[nH]1)NC(=O)[C@H](CO)NC(=O)[C@H](CS)NC(=O)[C@@H](N)CS)C(=O)N[C@@H](CC(N)=O)C(=O)N[C@@H](CC(N)=O)C(=O)N[C@@H](CCC(N)=O)C(=O)N[C@@H](CC(=O)O)C(=O)N[C@@H](Cc1ccc(O)cc1)C(=O)N[C@@H](CS)C(N)=O`, which IC50 [1] is on record?
The IC50 was 5.84 nM.

For `CC(C)C[C@H](NC(=O)[C@H](CC(N)=O)NC(=O)[C@H](CO)NC(=O)[C@H](Cc1c[nH]cn1)NC(=O)[C@H](CCC(=O)O)NC(=O)[C@H](CC(C)C)NC(=O)[C@H](Cc1c[nH]cn1)NC(=O)[C@H](CS)NC(=O)[C@@H](NC(=O)[C@@H]1CCCN1C(=O)[C@H](CC(N)=O)NC(=O)[C@H](CO)NC(=O)[C@H](CS)NC(=O)[C@H](CS)NC(=O)CN)C(C)C)C(=O)N[C@@H](CS)C(N)=O`, which Ratio [2] is on record?
The Ratio was 0.0025.

Which IC50 [3] does the source give for `C[C@H](NC(=O)[C@H](C)NC(=O)[C@H](CS)NC(=O)[C@H](C)NC(=O)[C@H]1CCCN1C(=O)[C@H](Cc1c[nH]cn1)NC(=O)[C@H](CO)NC(=O)[C@H](CS)NC(=O)[C@H](CS)NC(=O)CNC(=O)CN)C(=O)N[C@@H](CC(N)=O)C(=O)N[C@@H](CC(N)=O)C(=O)N[C@@H](CCC(N)=O)C(=O)N[C@@H](CC(=O)O)C(=O)N[C@@H](Cc1ccc(O)cc1)C(=O)N[C@@H](CS)C(N)=O` here?
Its IC50 is 76 nM.

And the IC50 [1]?
The IC50 was 0.28 nM and 0.3 nM.

And the Ratio [2]?
Its Ratio is 0.004.

Which IC50 [1] does the source give for `CC[C@H](C)[C@H](NC(=O)[C@H](Cc1c[nH]cn1)NC(=O)[C@H](CCC(N)=O)NC(=O)[C@H](CC(N)=O)NC(=O)[C@H](CC(N)=O)NC(=O)CNC(=O)[C@H](C)NC(=O)[C@H](CS)NC(=O)[C@H](C)NC(=O)[C@@H]1CCCN1C(=O)[C@H](Cc1c[nH]cn1)NC(=O)[C@H](CO)NC(=O)[C@H](CS)NC(=O)[C@H](CS)NC(=O)CN)C(=O)N[C@@H](CS)C(N)=O` here?
The IC50 was 1.1 nM.

For `CC(C)C[C@H](NC(=O)[C@H](CC(N)=O)NC(=O)[C@H](CO)NC(=O)[C@H](Cc1cnc[nH]1)NC(=O)[C@H](CCC(=O)O)NC(=O)[C@H](CC(C)C)NC(=O)[C@H](Cc1cnc[nH]1)NC(=O)[C@H](CS)NC(=O)[C@@H](NC(=O)[C@@H]1CCCN1C(=O)[C@H](CC(N)=O)NC(=O)[C@H](CO)NC(=O)[C@H](CS)NC(=O)[C@H](CS)NC(=O)CN)C(C)C)C(=O)N[C@@H](CS)C(N)=O`, which IC50 [1] is on record?
Its IC50 is 0.5 nM.

For `C[C@H](NC(=O)[C@H](C)NC(=O)[C@H](CS)NC(=O)[C@H](C)NC(=O)[C@H]1CCCN1C(=O)[C@H](Cc1cnc[nH]1)NC(=O)[C@H](CO)NC(=O)[C@H](CS)NC(=O)[C@H](CS)NC(=O)CNC(=O)CN)C(=O)N[C@@H](CC(N)=O)C(=O)N[C@@H](CC(N)=O)C(=O)N[C@@H](CCC(N)=O)C(=O)N[C@@H](CC(=O)O)C(=O)N[C@@H](Cc1ccc(OS(=O)(=O)O)cc1)C(=O)N[C@@H](CS)C(N)=O`, which IC50 [1] is on record?
The IC50 was 0.64 nM.
